This passage reports EC50 results from ChEMBL document CHEMBL1123705, “Antitumor agents. 86. Synthesis and cytotoxicity of alpha-methylene-gamma-lactone-bearing purines” (1987).

Common to all, as to assay type: functional
One experiment relates to KB. As to the kind of experiment: Compound was tested for its antitumor activity and the cytotoxicity against KB human carcinoma of the nasopharynx screen. Particulars: read-out: ED50 (the source's name). An outline of the steps:
(§1)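 Run per the NIH cytotoxicity protocol. Viable cells were counted by trypan blue exclusion and expressed as a percentage of the 0.05% Tween 80–water control. ED₅₀ was estimated from a semilog plot against drug concentration.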

In the next experiment the test system is L1210. The experiment can be described thus: Compound was tested for its antitumor activity and the cytotoxicity against L1210 lymphoid leukemia screen. The conditions noted are these: Mus musculus, read-out: ED50 (the source's name). An outline of the steps: as §1
A further experiment deals with P388. The experiment can be described thus: Compound was tested for its antitumor activity and the cytotoxicity against P-388 lymphocytic leukemia screen. Particulars: Mus musculus, read-out: ED50 (the source's name). The gist of the method:
as §1

Values after ≈ are worked out from the molar mass of the structure shown. Where only a bound is given, the exact number is not on record here.

Regarding `C=C1CC(C)(Cn2cnc3c(O)ncnc32)OC1=O` (stereo unspecified), the EC50 in the experiment on KB was greater than 10 µg/mL; in the experiment on L1210, 2 µg/mL (≈ 7.68 µM); in the experiment on P388, greater than 20 µg/mL.

Regarding `C=C1CC(C)(Cn2c(N)nc3ncnc-3c2O)OC1=O` (stereo unspecified), the EC50 with KB was greater than 10 µg/mL; in the experiment with L1210 it was 1.3 µg/mL (≈ 4.72 µM); in the experiment on P388, greater than 20 µg/mL.

Turning to `C=C1CC(C)(Cn2cnc3c(N)ncnc32)OC1=O` (stereo unspecified), the EC50 is 5 µg/mL (≈ 19.3 µM) in the experiment on KB, 0.3 µg/mL (≈ 1.16 µM) in the experiment on L1210 and greater than 20 µg/mL in the experiment with P388.

For `COc1cc([C@@H]2c3cc4c(cc3[C@@H](O[C@@H]3O[C@@H]5CO[C@@H](C)O[C@H]5[C@H](O)[C@H]3O)[C@H]3COC(=O)[C@H]23)OCO4)cc(OC)c1O` [ETOPOSIDE], the EC50 in the experiment on L1210 was 1.58 µg/mL (≈ 2.68 µM); in the experiment with P388, 1.71 µg/mL (≈ 2.91 µM).
